Results reported in ChEMBL document CHEMBL2331412, “Oxo-heterocyclic fused naphthalimides as antitumor agents: synthesis and biological evaluation” (Eur J Med Chem, 2013).
Calls of active or inactive are those of the source. The calls are words filed in the database; no cut-off is given here.

What was measured:
[1] = target: DNA topoisomerase 2-alpha (Homo sapiens) (UniProt P11388); experiment: Inhibition of human topoisomerase 2a-mediated kinetoplast decatenation at 100 uM after 30 mins by agarose gel electrophoresis
In short: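 ATP-dependent kDNA decatenation by 1 unit human topo IIα. Incubated 30 min at 37 °C in 50 mM Tris-HCl pH 8, 150 mM NaCl, 10 mM MgCl2, 2 mM ATP and 0.5 mM DTT. Stopped with SDS, run on 0.8% agarose in TAE for 50 min at 120 V, stained with ethidium bromide and imaged under UV.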

Bos taurus [2] = species: Bos taurus; experiment: Inhibition of calf thymus topoisomerase 1-mediated pBR322 relaxation at 100 uM after 30 mins by agarose gel electrophoresis
In short: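 Topoisomerase I and compound were incubated 30 min at 37 °C in topo I buffer with 0.01% BSA. Reactions were stopped with SDS and loading dye, then run on 0.8% agarose in TAE for 35 min at 120 V, stained with ethidium bromide and imaged under UV.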

[3] = Cytotoxicity against human LO2 cells by SRB assay; type: cell-based; conditions: L02
A549 = experiment: Cytotoxicity against human A549 cells by SRB assay; type: functional, cell-based
P388 = experiment: Cytotoxicity against mouse P388 cells by tetrazolium-formazan assay; type: functional, cell-based
[4] = Binding affinity to Poly(dAdT).Poly(dAdT) (unknown origin)
In short: (§1)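 Fluorescence titration in 20 mM sodium phosphate pH 7.0 at 20 ± 1 °C. Compound held at 3 × 10^-6 M while polydeoxynucleotide was varied from 0 to 6.32 × 10^-5 M. Ka was obtained by nonlinear curve fitting of the data. The ratio line is the GC-polymer Ka divided by the AT-polymer Ka.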

[5] = Binding affinity to 5'ACCCCT3'/3'TGGGGA5' (unknown origin)
[6] = Binding affinity to 5'ACGGCT3'/3'TGCCGA5'(unknown origin)
[7] = Selectivity ratio of Ka for Poly(dGdC).Poly(dGdC) (unknwon origin) to Ka for Poly(dAdT).Poly(dAdT) (unknown origin); in short: as §1
[8] = Binding affinity to 5'ACCCGT3'/3'TGGGCA5' (unknown origin)
[9] = Binding affinity to Poly(dGdC).Poly(dGdC) (unknown origin); in short: as §1
[10] = Binding affinity to 5'ACGCCT3'/3'TGCGGA5' (unknown origin)
DNA [11] = experiment: Binding affinity to calf thymus DNA at 20 uM after 1 hr by fluorimetric analysis; type: nucleic-acid assay; conditions: Bos taurus; 10 uM; in the assay text read “at 10 uM” for “at 20 uM”
In short: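 Fluorescence quenching with increasing calf thymus DNA in 20 mM Tris-HCl pH 7.5 containing 1% DMSO (v/v). Mixtures were stirred for 1 h at 25 °C in the dark before each spectrum was recorded. Kb came from nonlinear fitting of fluorescence intensity against DNA concentration.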

DNA [12] = experiment: Binding affinity to calf thymus DNA at 20 uM by circular dichroism analysis; type: nucleic-acid assay; conditions: Bos taurus
In short: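 Circular dichroism spectra of compound with calf thymus DNA in 20 mM Tris-HCl pH 7.5 containing 1% DMSO (v/v). Recorded in a 1 cm quartz cell over 240–300 nm.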

[13] = Binding affinity to 5'TGCGCA3'/3'ACGCGT5' (unknown origin)
[14] = Binding affinity to 5'TGGCGA3'/3'ACCGCT5' (unknown origin)
[15] = Binding affinity to 5'ATGCGCAT3'/3'TACGCGTA5' (unknown origin)
[16] = Binding affinity to 5'ACCGGT3'/3'TGGCCA5' (unknown origin)
Bos taurus [17] = species: Bos taurus; experiment: Inhibition of calf thymus topoisomerase 1-mediated pBR322 relaxation at 200 uM after 30 mins by agarose gel electrophoresis
In short: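 Topoisomerase I and compound incubated 30 min at 37 °C in topoisomerase I buffer with 0.01% BSA. Reactions were stopped with 10% SDS and loading dye. Products were resolved on a 0.8% agarose gel in TAE for 35 min at 120 V, stained with ethidium bromide at room temperature and photographed under UV.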

Chain of DNA topoisomerase 2-alpha (Homo sapiens) (P11388 whole entry): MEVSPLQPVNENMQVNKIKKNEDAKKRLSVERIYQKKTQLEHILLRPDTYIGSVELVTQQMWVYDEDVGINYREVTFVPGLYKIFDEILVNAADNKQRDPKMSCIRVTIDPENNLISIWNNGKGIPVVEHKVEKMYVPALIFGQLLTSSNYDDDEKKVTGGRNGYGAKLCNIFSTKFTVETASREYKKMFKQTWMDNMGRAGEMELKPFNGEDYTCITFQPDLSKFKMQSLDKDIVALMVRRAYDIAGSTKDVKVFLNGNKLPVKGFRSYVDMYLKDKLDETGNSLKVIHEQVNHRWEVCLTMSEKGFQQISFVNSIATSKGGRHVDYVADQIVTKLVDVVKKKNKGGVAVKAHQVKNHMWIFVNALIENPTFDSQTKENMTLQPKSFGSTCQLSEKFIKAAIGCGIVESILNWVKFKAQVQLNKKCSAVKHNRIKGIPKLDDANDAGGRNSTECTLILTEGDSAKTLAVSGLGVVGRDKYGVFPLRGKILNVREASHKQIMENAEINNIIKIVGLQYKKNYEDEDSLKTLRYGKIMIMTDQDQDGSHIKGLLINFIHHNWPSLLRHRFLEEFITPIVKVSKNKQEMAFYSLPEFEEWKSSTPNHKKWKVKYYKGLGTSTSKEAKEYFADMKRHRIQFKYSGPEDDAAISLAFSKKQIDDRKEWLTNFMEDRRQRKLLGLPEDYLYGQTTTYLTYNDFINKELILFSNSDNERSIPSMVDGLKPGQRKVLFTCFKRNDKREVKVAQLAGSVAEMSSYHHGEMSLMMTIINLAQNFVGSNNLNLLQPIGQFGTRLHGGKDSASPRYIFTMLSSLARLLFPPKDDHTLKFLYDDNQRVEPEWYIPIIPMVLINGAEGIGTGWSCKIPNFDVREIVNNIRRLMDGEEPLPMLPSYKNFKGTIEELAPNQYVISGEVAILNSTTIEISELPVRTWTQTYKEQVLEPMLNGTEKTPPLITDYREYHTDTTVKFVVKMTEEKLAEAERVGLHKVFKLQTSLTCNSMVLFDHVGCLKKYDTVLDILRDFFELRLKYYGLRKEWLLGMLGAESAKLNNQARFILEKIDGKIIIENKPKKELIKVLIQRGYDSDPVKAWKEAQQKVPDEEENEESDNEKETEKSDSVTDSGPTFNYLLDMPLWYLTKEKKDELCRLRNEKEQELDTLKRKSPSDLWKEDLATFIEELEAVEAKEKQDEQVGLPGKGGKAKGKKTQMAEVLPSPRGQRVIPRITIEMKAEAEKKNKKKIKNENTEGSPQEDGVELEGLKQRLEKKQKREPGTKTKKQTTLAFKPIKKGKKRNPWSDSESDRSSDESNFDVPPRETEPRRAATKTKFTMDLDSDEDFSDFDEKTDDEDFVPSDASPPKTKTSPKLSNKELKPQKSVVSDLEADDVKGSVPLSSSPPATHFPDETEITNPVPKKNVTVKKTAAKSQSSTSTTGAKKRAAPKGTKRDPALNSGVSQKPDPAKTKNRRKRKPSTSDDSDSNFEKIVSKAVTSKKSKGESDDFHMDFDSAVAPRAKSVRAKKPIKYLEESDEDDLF

| Compound | IC50 [3] | IC50 (A549) | IC50 (P388) | further results |
| --- | --- | --- | --- | --- |
| COc1cc([C@@H]2c3cc4c(cc3[C@@H](O[C@@H]3O[C@@H]5CO[C@@H](C)O[C@H]5[C@H](O)[C@H]3O)[C@H]3COC(=O)[C@H]23)OCO4)cc(OC)c1O |  |  |  | Inhibition (qualitative) [1]: Active; Topoisomerase 1 relaxation inhibition (qualitative) (Bos taurus [2]): Active |
| CN(C)CCCn1c(=O)c2ccc3oc4ccccc4c4ccc(c1=O)c2c34 | 10.3 µM | 98.3 µM | 3.5 µM |  |
| CN(C)CCn1c(=O)c2ccc3sc4ccccc4c4ccc(c1=O)c2c34 | 4.1 µM |  |  | Ka [4]: 4.48 ×10⁵ /M; Ka [5]: 1.89 ×10⁵ /M; Inhibition (qualitative) [1]: Active; Ka [6]: 3 ×10⁴ /M; Selectivity ratio [7]: 10; Ka [8]: 9.09 ×10⁵ /M; Ka [9]: 4.76 ×10⁶ /M; Ka [10]: 1.92 ×10⁵ /M; Ka (DNA [11]): 9.7 ×10⁴ /M; Activity (DNA [12]): Active; Topoisomerase 1 relaxation inhibition (qualitative) (Bos taurus [2]): Active; Ka [13]: 3.33 ×10⁶ /M; Ka [14]: 2.13 ×10⁵ /M; Ka [15]: 4.76 ×10⁵ /M; Ka [16]: 4 ×10⁵ /M |
| COc1ccc(-c2nc3cc4c5c(cccc5c3s2)C(=O)N(CCN(C)C)C4=O)cc1 |  | 0.016 µM | 0.43 µM |  |
| CN(C)CCCn1c(=O)c2ccc3sc4ccccc4c4ccc(c1=O)c2c34 |  | 0.19 µM | 0.63 µM |  |
| CC[C@@]1(O)C(=O)OCc2c1cc1n(c2=O)Cc2cc3ccccc3nc2-1 |  |  |  | inhibition (Bos taurus [17]): Active |
| Cc1ccc(-c2nc3cc4c5c(cccc5c3o2)C(=O)N(CCN(C)C)C4=O)cc1 | 6.7 µM | 34.7 µM | 19.3 µM |  |
| CCCCN1C(=O)c2cccc3c2c(cc2c4ccccc4oc32)C1=O | > 100 µM | 1.4 µM | > 100 µM |  |
| COc1ccccc1-c1nc2cc3c4c(cccc4c2o1)C(=O)N(CCN(C)C)C3=O | 1.9 µM | 0.89 µM | 1.3 µM |  |
| CN(C)CCN1C(=O)c2cccc3c2c(cc2nc(-c4ccc(Cl)cc4)oc23)C1=O | > 100 µM | 72.4 µM | 20.1 µM |  |
| CN(C)CCN1C(=O)c2cccc3c2c(cc2c4ccccc4oc32)C1=O | 5 µM | 0.36 µM | 0.65 µM | Ka [4]: 5 ×10⁶ /M; Inhibition (qualitative) [1]: Active; Ka [9]: 6.36 ×10⁶ /M; Ka (DNA [11]): 2.89 ×10⁵ /M; Activity (DNA [12]): Active; Topoisomerase 1 relaxation inhibition (qualitative) (Bos taurus [2]): Active |
| CN(C)CCCN1C(=O)c2cccc3c2c(cc2c4ccccc4sc32)C1=O |  | 0.25 µM | 0.32 µM |  |
| CN(C)CCCN1C(=O)c2cccc3c2c(cc2c4ccccc4oc32)C1=O | 6.6 µM | 0.74 µM | 0.17 µM |  |
| O=c1c2ccc3oc4ccccc4c4ccc(c(=O)n1CCN1CCNCC1)c2c34 | 11.5 µM | 28.9 µM | 4.52 µM |  |
| CN(C)CCN1C(=O)c2cccc3c2c(cc2nc(-c4ccc([N+](=O)[O-])cc4)oc23)C1=O | > 100 µM | 17.8 µM | 100 µM |  |
| CCCCn1c(=O)c2ccc3oc4ccccc4c4ccc(c1=O)c2c34 | > 100 µM | 5.39 µM | > 100 µM |  |
| CCCCN1C(=O)c2cccc3c2c(cc2c4ccccc4sc32)C1=O |  | 1.35 µM | 0.74 µM |  |
| CN(C)CCN1C(=O)c2cccc3c2c(cc2nc(-c4ccccc4)sc23)C1=O |  | 0.085 µM | 0.66 µM |  |
| CN(C)CCN1C(=O)c2cccc3c2c(cc2c4ccccc4sc32)C1=O | 0.9 µM |  |  | Ka [4]: 8 ×10⁶ /M; Inhibition (qualitative) [1]: Active; Selectivity ratio [7]: 10; Ka [9]: 7.6 ×10⁷ /M; Ka (DNA [11]): 1.1 ×10⁵ /M; Activity (DNA [12]): Active; Topoisomerase 1 relaxation inhibition (qualitative) (Bos taurus [2]): Active |
| CCCCn1c(=O)c2ccc3sc4ccccc4c4ccc(c1=O)c2c34 |  | 0.87 µM | 1.2 µM |  |
| O=C1c2cccc3c2c(cc2c4ccccc4sc32)C(=O)N1CCN1CCNCC1 |  | 11.8 µM | 72.4 µM |  |
| COc1ccc(-c2nc3cc4c5c(cccc5c3o2)C(=O)N(CCN(C)C)C4=O)cc1 | 3.4 µM | 6.6 µM | 1.29 µM |  |
| CN(C)CCN1C(=O)c2cccc3cc(N)cc(c23)C1=O [AMONAFIDE] | 5 µM |  |  | Inhibition (qualitative) [1]: Active |
| CN(C)CCN1C(=O)c2cccc3c2c(cc2nc(-c4ccccc4)oc23)C1=O | 3 µM | 0.53 µM | 2.5 µM |  |
| Cc1ccc(-c2nc3cc4c5c(cccc5c3s2)C(=O)N(CCN(C)C)C4=O)cc1 |  | 0.42 µM | 0.62 µM |  |
| O=c1c2ccc3sc4ccccc4c4ccc(c(=O)n1CCN1CCNCC1)c2c34 |  | 100 µM | > 100 µM |  |
| CN(C)CCn1c(=O)c2ccc3oc4ccccc4c4ccc(c1=O)c2c34 | 4.1 µM | 0.61 µM | 1.11 µM | Ka [4]: 1.32 ×10⁵ /M; Ka [5]: 1.72 ×10⁵ /M; Inhibition (qualitative) [1]: Active; Ka [6]: 5.9 ×10³ /M; Ka [8]: 1.2 ×10⁴ /M; Ka [9]: 6.89 ×10⁵ /M; Ka [10]: 6.9 ×10³ /M; Ka (DNA [11]): 1.45 ×10⁵ /M; Activity (DNA [12]): Active; Topoisomerase 1 relaxation inhibition (qualitative) (Bos taurus [2]): Active; Ka [13]: 1.28 ×10⁵ /M; Ka [14]: 8.4 ×10⁴ /M; Ka [15]: 8 ×10⁴ /M; Ka [16]: 1.12 ×10⁵ /M |
